Hits are enriched below; roughly 2.2% of the tested compounds scored in any of these assays.
PfGluPho inh = PfG6PD (Plasmodium falciparum) enzyme inhibition | inhibition, % at 20 µM | PfGluPho enzyme, NADPH resazurin-diaphorase fluorescence | AID 504690 | hit rate 0.78% among 350,000;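 active = inhibition reaching at least a set limit at 20 µM in the primary screen, cut at about 59% in these data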;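 note: 0% = DMSO wells with substrate and 100% = DMSO wells lacking glucose-6-phosphate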
HKDC1 inh = blocks human hexokinase HKDC1 activity | Q2TB90 | recombinant HKDC1, G6PDH/diaphorase resazurin coupled fluorescence | inhibition, % at 20 µM | hit rate 0.16% among 340,000 | AID 493160;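 active = inhibition above about 35% when tested at 20 µM, limit read from the data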;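 note: plate controls were DMSO wells with enzyme for no effect and DMSO wells lacking enzyme for full effect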
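Assay system: recombinant HKDC1 hexokinase; detection: coupled resazurin fluorescence, excitation 525 nm, emission 613 nm; benchmarks: DMSO-plus-enzyme-mix negative control, buffer-substituted positive control; compound dosing: single 20 µM dose; schedule: 90 min at room temperature in dark; also added: glucose plus 1 mM ATP as hexokinase substrates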
Granule exo inh = blocks lytic granule exocytosis; AID 651702; hit rate 0.66% among 360,000; inhibition, % at 10 µM; TALL-104 LAMP-1 surface exposure, flow cytometry; cells stimulated with thapsigargin and PMA;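 active = inhibition above about 55%, limit read from the data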
ABHD5-PLIN5 inh = blocks binding of human ABHD5 to perilipin-5; AID 602281; Q00G26+Q8WTS1; inhibition, % at 4 µM; hit rate 0.78% among 360,000; Split G. princeps luciferase complementation, luminescence, 4 h;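 active = inhibition above the mean inhibition across every tested compound plus 3 SD, cut at about 22% in these data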;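 note: 0% = DMSO only wells and the 100% control is not disclosed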
ABHD5 PLIN5 conf = ABHD5-PLIN5 interaction inhibition, confirmed; shares compounds with ABHD5-PLIN5 inh; biochemical ABHD5-PLIN5 interaction, luminescence; inhibition, % at 4 µM; hit rate 67% among 2,200; AID 651612; in the data active = inhibition above about 23%;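 note: 0% = DMSO vehicle wells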
HNF4 counter = active in HNF4 split-luciferase counter-screen for ABHD5-PLIN5 inhibitors | shares compounds with ABHD5-PLIN5 inh | HNF4 dimerization, luminescence, biochemical | inhibition, % at 4 µM | hit rate 77% among 2,200 | AID 651674;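 active = mean inhibition across replicate wells exceeding the computed hit threshold, cut at about 13% in these data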;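 note: light from luciferase halves that rejoin when HNF4 fusion proteins dimerize; 0% = DMSO only wells and the 100% control is not given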
Target sequence (P41235 whole entry, looked up, the tested form may be a part): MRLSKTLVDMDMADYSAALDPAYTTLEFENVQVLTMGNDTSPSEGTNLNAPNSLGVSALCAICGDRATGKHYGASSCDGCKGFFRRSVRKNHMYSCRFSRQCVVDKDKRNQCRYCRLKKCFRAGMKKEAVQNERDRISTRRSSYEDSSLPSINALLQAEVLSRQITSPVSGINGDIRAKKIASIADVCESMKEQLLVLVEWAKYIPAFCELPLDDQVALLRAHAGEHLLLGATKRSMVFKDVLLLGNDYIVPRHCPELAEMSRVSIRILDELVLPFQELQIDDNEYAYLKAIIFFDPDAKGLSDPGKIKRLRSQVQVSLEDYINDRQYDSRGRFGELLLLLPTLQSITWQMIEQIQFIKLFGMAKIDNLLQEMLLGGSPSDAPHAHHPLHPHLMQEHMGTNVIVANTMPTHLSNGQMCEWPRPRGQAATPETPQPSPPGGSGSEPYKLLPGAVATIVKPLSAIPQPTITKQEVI
Starred values were filed as active, the others as inactive; . = no result shown.

SMILES | PfGluPho inh | HKDC1 inh | Granule exo inh | ABHD5-PLIN5 inh | ABHD5 PLIN5 conf | HNF4 counter
C=CCN1C(=O)NC(=O)/C(=C/c2c(CCN(C)C(=O)c3ccccc3)cc3c(c2OC)OCO3)C1=O | -3 | 3 | 0 | 26* | 9 | 18*
Nc1c(C(=O)NCC2CCCO2)c2nc3ccccc3nc2n1Cc1ccco1 (centres undefined) | 36 | 14 | -4 | 26* | 53* | 45*
O=C1NC(=O)N(c2ccc3c(c2)OCO3)C(=O)/C1=C/c1ccsc1 | 28 | -8 | -1 | 30* | 66* | 55*
COc1ccc(NC(=O)c2cn(CCC#N)nc2-c2ccc(OC)c(OC)c2)cc1 | -13 | 0 | -1 | -1 | . | .
CN1C(=O)/C(=C/C=C/c2ccco2)C(=O)NC1=S | -2 | 16 | 0 | 26* | 74* | 49*
CCOC(=O)Cn1cc(C=C2C(=O)N(C)C(=O)N(C)C2=O)c2ccccc21 | -6 | 1 | 0 | 29* | 8 | 11
CCP(=S)(CC)c1ccc(N(C)C)cc1 | 8 | -8 | 1 | -3 | . | .
COc1ccc(C(=O)CN2CCOCC2)cc1F | 5 | -1 | 5 | 31* | -3 | 9
Cc1cccc(N2C(=O)NC(=O)/C(=C\C=C\c3ccco3)C2=O)c1 | 44 | 4 | 28 | 24* | 93* | 70*
O=C1c2cccc3cccc(c23)C(=O)N1/N=C/c1c(O)n(-c2ccccc2)c(=O)[nH]c1=O | 5 | 13 | -2 | 24* | 13 | 18*
COC(=O)C1=C(c2ccc(S(C)(=O)=O)cc2)C[C@@H]2CC[C@H]1N2C(=O)NCc1ccco1 | 6 | -6 | 53 | 15 | . | .
O=C1CC(=O)N(c2ccccc2)C(=O)N1 | -23 | -8 | -4 | 29* | 5 | 24*
CCOc1ccc(-n2c(O)c(/C=C3\C=Nc4ccccc43)c(=O)[nH]c2=O)cc1 | 3 | 7 | -19 | 29* | 14 | 38*
CN1/C(=C\C=C2C(=O)NC(=O)NC2=O)C(C)(C)c2ccccc21 | -7 | -6 | 0 | 4 | . | .
C#CCOCOCC#CCN(CC)CC | -7 | 1 | -1 | 8 | . | .
O=C1NC(=O)N(Cc2ccco2)C(=O)/C1=C/C=C/c1ccco1 | 47 | 32 | 9 | 46* | 98* | 80*
CC1(C)CCCN1CCC(C(N)=O)(c1ccccc1)c1ccccc1 | 4 | -6 | 2 | -3 | . | .
O=C1NC(=O)C(=Cc2ccc(N3CCOCC3)cc2)C(=O)N1 | -5 | -2 | -1 | -2 | . | .
CNC(=S)N(C)CCc1cc2c(c(OC)c1C=C1C(=O)NC(=O)NC1=O)OCO2 | 6 | 1 | 26 | 22 | . | .
COC[C@H]1OC(=O)c2coc3c2[C@@]1(C)C1=C(C3=O)[C@@H]2CCC(=O)[C@@]2(C)C[C@H]1OC(C)=O | -1 | 6 | -2 | 26* | 8 | 69*
[Cl][Pt+2][Cl].[NH-]C1CCCCC1[NH-] (centres undefined) | 37 | 2 | 5 | 36* | 60* | 55*
Clc1ccc(-c2nc3ccc(Cl)cn3c2CN2CCCCC2)cc1 | 48 | 1 | 6 | -5 | . | .
Cc1cc(/C=C2/C(=O)NC(=O)N(c3ccccc3)C2=O)c(C)n1-c1ccc(F)cc1 | 10 | 12 | 7 | 6 | . | .
CNc1cc(Cl)c2nonc2c1[N+](=O)[O-] | 23 | 8 | 16 | 32* | 36* | 80*
Clc1ccc(N2CC2c2ccncc2)cc1 (centres undefined) | -9 | -6 | 1 | -3 | . | .
SMILES | PfGluPho inh | HKDC1 inh | Granule exo inh | ABHD5-PLIN5 inh | ABHD5 PLIN5 conf | HNF4 counter
c1ccc(-c2ccc(CN3Cc4ccccc4-n4nncc4C3)cc2)cc1 | -9 | . | 2 | -2 | . | .
Cc1cc([N+](=O)[O-])c(Cl)cc1NC(=O)C(C)C | -10 | -7 | 2 | -6 | . | .
COc1ccc(OC)c(-n2c(O)c(C=Nc3c(C)n(C)n(-c4ccccc4)c3=O)c(=O)[nH]c2=S)c1 | 1 | 4 | -1 | 0 | . | .
COc1ccc(CCNCc2cccn2C)cc1OC | 5 | -1 | -3 | -2 | . | .
Cc1ccc(S(=O)(=O)Oc2ccccc2C=C2C(=O)N(C)C(=O)N(C)C2=O)cc1 | 12 | 1 | -9 | 35* | 71* | 72*
CN1CCc2nc3sc(C(=O)NC(C)(C)C)c(N)c3cc2C1 | -15 | 5 | 1 | -3 | . | .
CSc1ccc(NC(=O)C2(C)CCN2C(=O)C2(c3ccccc3)CC2)cc1 (centres undefined) | . | . | -4 | 0 | . | .
Cc1ccc([C@@H]2C[C@H]3[C@@H](CN2S(=O)(=O)c2ccc(Cl)cc2)C(=O)C[C@@H](c2ccccc2F)N3S(=O)(=O)c2ccc(C)cc2)cc1 | 10 | . | -4 | 0 | . | .
CC1(C)C[C@H]2C=C(C=O)[C@]3(C=O)C[C@]3(C)[C@H]2C1 | 21 | 5 | 46 | 63* | 70* | 4
COc1ccc(OC)c(N2C(=O)CC(=O)NC2=O)c1 | -10 | 2 | 0 | 30* | 5 | 21*
CCOC(=O)[C@]12Cc3cc(OC)ccc3[C@H]1N(CC(=O)OC)C(=O)c1ccccc12 | . | . | 0 | 4 | . | .
CCCCCCCSc1cc(OC)c(CCN(C)C)cc1OC | 18 | -5 | 30 | 28* | 17 | 1
COc1ccc(S(=O)(=O)NC(CC(=O)N2CCC3(CC2)OCCO3)C(C)C)cc1 (centres undefined) | 17 | -14 | -2 | 5 | . | .
COc1cc(/C=C/[N+](=O)[O-])ccc1OC(=O)c1cccnc1 | 44 | 1 | -6 | 27* | 83* | 101*
C/C(=C\c1ccc(N(C)C)cc1)[N+](=O)[O-] | 1 | -2 | 1 | 65* | 99* | 98*
Cc1ccc(C2=NC(C)(C)N3C2C3c2ccc([N+](=O)[O-])cc2)cc1 (centres undefined) | 38 | -2 | -2 | -9 | . | .
CC(C)c1ccc(NC(=O)N2C[C@H]3C[C@@H](C2)c2cccc(=O)n2C3)cc1 | 21 | -3 | 2 | 0 | . | .
Cc1ccc(CN2Cc3ccc(Br)cc3-n3nncc3C2)cc1 | . | . | -3 | -4 | . | .
Nc1c(C(=O)NCc2ccco2)c2nc3ccccc3nc2n1CCN1CCCCC1 | 28 | 8 | -1 | 24* | 12 | 8
CN(C)CC(C(=O)Cc1ccccc1)c1ccccc1 (centres undefined) | 7 | -1 | 4 | 37* | 16 | 92*
C=C1C(=O)O[C@H]2[C@H]1[C@H](OC(=O)CC(=O)O[C@@H]1C[C@@H](C)[C@@H]3C=CC(=O)[C@@]3(C)[C@H]3OC(=O)C(=C)[C@H]13)C[C@@H](C)[C@H]1C=CC(=O)[C@]12C | 28 | -1 | -3 | 74* | 91* | 90*
O=C1C2(c3ccccc3)CN3CN(C2)CC1(c1ccccc1)C3 | 6 | 13 | -7 | 4 | . | .
CCN1/C(=C/C=C/C2=[N+](CC)c3ccccc3C2(C)C)C(C)(C)c2ccccc21 | -135 | . | 69* | 52* | 28* | 37*
O=C1NC(=O)N(Cc2ccccc2)C(=O)/C1=C\C=C\c1ccco1 | 31 | 19 | 14 | 28* | 97* | 64*

Assay outcomes (PubChem)
